An excerpt weighted towards active compounds, which were near 2.4% of everything screened.
HMGR II inh – blocks class II HMG-CoA reductase of Enterococcus faecalis | purified E. faecalis HMGR, NADPH absorbance 340 nm kinetic | inhibition, % at 10 µM | 190,000 compounds, 0.41% hits;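 active = inhibition above a set limit, the median over all tested compounds plus 3 SD, cut at about 9.5% in these data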;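 also: enzyme runs in reverse so mevalonate oxidation gives rising NADPH absorbance; 0% = complete reaction with DMSO and 100% = background rate lacking mevalonate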
b-catenin transl – modulators of beta-catenin nuclear translocation | AID 1665 | HeLa beta-catenin nuclear translocation, immunofluorescence imaging | nuclear translocation activity, % at 5 µM | 190,000 compounds, 0.3% hits;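 active = nuclear translocation activity above 50% at 5 µM, with a well cell count of 50 or more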;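 also: per-cell ratio of nuclear to cytoplasmic median beta-catenin stain intensity; plate controls were DMSO negative control for no effect and GSK-3 inhibitor IX positive control for full effect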
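test system = HeLa cells, endogenous beta-catenin | dosing = single 5 µM dose plus 0.02–20 µM confirmation series | times = compound treatment 24 h, 37°C, 5% CO2 | technique = beta-catenin immunofluorescence imaging with DAPI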
EP2 modulator – EP2 receptor (human) modulation | induction, % at 25 µM | P43116 | EP2-expressing cells, cAMP HTRF FRET, PGE2 co-stimulation | 260,000 compounds, 0.83% hits;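 active = compounds whose cAMP rise, as percent of the full-agonist control response, exceeds 60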;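 also: rat C6 glioma line stably carrying human EP2 under a CMV promoter; the protocol text gives 20 µM as final concentration; 100% = response of wells given 1 µM PGE2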
Target sequence (P43116 whole entry, looked up): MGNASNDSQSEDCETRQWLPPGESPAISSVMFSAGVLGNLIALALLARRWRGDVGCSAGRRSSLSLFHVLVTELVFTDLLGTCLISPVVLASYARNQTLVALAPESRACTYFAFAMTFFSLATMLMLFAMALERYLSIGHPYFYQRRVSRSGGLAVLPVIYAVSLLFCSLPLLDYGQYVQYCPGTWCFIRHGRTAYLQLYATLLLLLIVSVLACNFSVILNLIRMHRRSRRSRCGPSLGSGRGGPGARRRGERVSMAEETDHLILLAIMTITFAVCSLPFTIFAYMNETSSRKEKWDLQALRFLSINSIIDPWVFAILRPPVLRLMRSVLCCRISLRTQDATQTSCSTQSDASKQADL
PGE2 EP2 inh – blocks the human prostaglandin E2 receptor EP2. inhibition, % at 25 µM. P43116. 260,000 compounds, 0.52% hits. C6 glioma cells expressing human EP2, cAMP TR-FRET; cells stimulated with saturating PGE2;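 active = percent inhibition above 40 after rounding to a whole number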;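 also: rat C6 glioma host cells with rolipram phosphodiesterase inhibitor present; the protocol text gives 20 µM as final concentration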
Tb hexokinase – blocks Trypanosoma brucei hexokinase 1 activity | recombinant TbHK1, G6PDH-coupled NADH A340 | 220,000 compounds, 0.11% hits | AID 1430 | inhibition, % at 10 µM;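 active = inhibition of 50% or more in the single-dose primary screen; inactive = inhibition below 50%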
MT stabilize HCS – microtubule stabilization, imaging screen; HeLa tubulin immunostaining HCS, 24 h; share of cells brighter than vehicle mean+2SD; % tubulin-high responders, % at 10 µM; 200,000 compounds, 0.83% hits;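 active = plate Z-score above 3 for both tubulin-high and condensed-nucleus cell shares, with cell loss under 80%, at 10 µM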;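 also: anti alpha tubulin signal scored within the nucleus-defined area of each cell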
The depositor's hits bear a star; · = no result shown; ! = a repeat was not active.

SMILES	HMGR II inh	b-catenin transl	EP2 modulator	PGE2 EP2 inh	Tb hexokinase	MT stabilize HCS
O=C1CC(c2cccc([N+](=O)[O-])c2)c2cc3c(cc2N1)CCC3 (stereo not given)	3	0	1	2	-4	26*
CCc1cc2cc3c(cc2nc1SCC(=O)Nc1nc2c(s1)CCCC2)OCO3	·	·	77*	23	·	·
c1ccc(CSc2ccc(-c3cccs3)nn2)nc1	12*	0	-8	9	-13	2
Cc1csc(NC(=O)CSc2nnc(-c3ccccc3)n2C)n1	·	·	-19	10	·	·
COc1ccc(/C=N/NC(=O)c2cccnc2)cc1CN1CCOCC1	·	1	-38	11	-49	·
O=C(Nc1cccc(F)c1)NC1CC2CCCC(C1)N2C1CC1 (stereo not given)	-1	0	-30	3	0	1
O=C1NC(c2ccccc2Cl)Nc2ccccc21 (stereo not given)	-5	-1	31	8	0	27*
CC1(C)CC2(CCCN(C(=S)Nc3ccccc3)C2)CCO1 (stereo not given)	·	-1	-7	3	-7	·
Cc1ccc2[nH]c(=O)c(CN(CCO)C(=O)Nc3ccccc3F)cc2c1	·	·	-55	8	·	·
CC(=O)N1CCC2(CC1)C(C#N)=C(N)Oc1n[nH]c(C(F)(F)F)c12	0	5	28	15	0	4
CCN(CC)C(=O)CN1N=C(c2ccccc2)Cn2c(cc3sccc32)C1=O	·	·	1	·	·	·
CCc1ccc2c(c1)-c1c(s[s+]c1SC(C)=O)C(C)(C)N2	·	·	65*	9	·	·
Cc1sc(N)c(C(=O)c2ccc(Br)cc2)c1C	·	·	71*	14	·	·
CC(CNC(=O)CN1C(=O)COc2ccc(C(C)(C)C)cc21)n1cncn1 (stereo not given)	·	·	4	4	·	·
CCOc1ccccc1NC(=O)C1CCN(c2nc(C)cc(C)n2)CC1	·	·	24	17	·	·
Cc1cccc2cc(CN(C(=O)C3CCC3)C3CCCCC3)c3nnnn3c12	·	·	14	9	·	·
COc1ccc(/C=N/NC(=O)c2cccnc2)cc1CSc1nc2ccccc2s1	3	153*	-24	12	-10	13
Cc1ccc(C)c([C@@H]2NC(=O)c3ccccc3N2)c1	·	·	6	15	·	·
COc1ccc(-n2sc3c(c2=S)-c2cc(OC)ccc2NC3(C)C)cc1	1	-1	16	12	-10	1
O=Nc1c(O)n(Cc2cccc(C(F)(F)F)c2)c2ccccc12	-1	2	64*	6	2	2
c1ccc(CSc2ccc(-c3cccs3)nn2)cc1	-2	-2	9	4	-7	3
CCC(C)C(=O)Nc1nnc(Cc2ccccc2)s1 (stereo not given)	·	·	8	13	·	·
COc1cc(-c2cc(-c3ccc(Cl)c(Cl)c3)nc(N)c2C#N)ccc1O	·	·	-20	10	·	·
Cc1cccc(NC(=O)C(C)Oc2ccc3c(C)cc(=O)oc3c2)c1C (stereo not given)	·	·	-22	8	·	·
CC(=O)N(CC(=O)Nc1nn(-c2ccccc2)nc1C(N)=O)Cc1ccccc1	-4	-4	-14	1	0	4
SMILES	HMGR II inh	b-catenin transl	EP2 modulator	PGE2 EP2 inh	Tb hexokinase	MT stabilize HCS
Nc1[nH]n2c(=O)c3c(nc2c1N=Nc1ccc(Cl)cc1)CCCC3	0	4	64*	11	0	21*
Cc1sc(N)c(C(=O)c2ccccc2)c1C	7	1	10	8	-3	2
COc1ccc(NS(=O)(=O)c2cc(C)ccc2NC(=O)c2cc(C)oc2C)cc1	-2	·	-38	15	-3	21*
O=C1C=CC(=O)N1CCCCCCN1C(=O)C=CC1=O	-5	-1	-1	135*	-1	5
CCOC(=O)c1c(CN(CC)CC)oc2ccc(OC)cc12	12*	-3	28	13	-4	3
COC(=O)[C@H](Cc1ccccc1)NC(=O)O[C@@H]1C(=O)c2cc(Br)ccc2O[C@H]1c1cccc(OC)c1	11*	·	37	·	-3	4
CCOC(=O)c1ccc(NC(=O)Nc2ccon2)cc1	·	93*	-3	18	-3	·
CCOC(=O)c1ccc(NC(=O)Nc2ccc(Cl)cn2)cc1	-1	-2	0	17	-13	3
Cc1cc(-c2cncnc2C2CCCN(C(=O)Nc3ccccc3C(F)(F)F)C2)on1 (stereo not given)	·	·	-24	·	·	·
COc1ccc2cc(C(c3nnnn3Cc3ccccc3)N3CCOCC3)c(=O)[nH]c2c1 (stereo not given)	·	·	-27	9	·	·
Cc1ccnc(NC(=O)c2ccccc2NC(=O)C(C)(C)C)c1	1	-1	19	5	3	44*
CCCCN1C(=O)C2C3C=CC(C2C1=O)C1C2C(=O)N(CCCC)C(=O)C2C31 (stereo not given)	-5	4	0	4	1	3
O=C1CC(=O)N(Cc2ccco2)C(=S)N1	21*	·	3	9	26	2
O=C(CCN1CCCCCC1)c1ccccc1	3	-3	-7	52*	-1	2
CCc1cc2cc(C)c(C)cc2nc1SCC(=O)Nc1ccc2c(c1)OCO2	·	·	6	14	·	·
CC(C)c1nc2ccccc2c2nn(CC(=O)NC(C)(C)C)c(=O)n12	·	·	-45	·	·	·
CC(=O)COc1cc(C)cc2oc(=O)cc(-c3ccccc3)c12	8	0	16	5	1	3
Cc1ccccc1NC(=O)N1CCC(n2nnc3cc(F)ccc32)CC1	·	·	-29	6	·	·
Cc1cc2cc(C)c(SCC(=O)NCc3ccc4c(c3)OCO4)nc2cc1C	·	·	85*	22	·	·
O=C(NCc1cccnc1)c1ccc(COc2ccccc2Br)o1	-1	-1	-25	19	1	6
CCc1cc2c(C)cc(C)cc2nc1SCC(=O)Nc1ccc2c(c1)OCO2	·	·	34	7	·	·
Cc1nc(SCc2c(F)cccc2Cl)c2c(=O)n(C)c(=O)n(C)c2n1	-9	·	62*	8	-8	2
CCOC(=O)N1CCC2(CC1)C(C#N)=C(N)Oc1n[nH]c(C)c12	10.0*	·	2	10	18	1
COC(=O)C1C(=O)C2=C(CC1C)Nc1ccccc1NC2c1ccc(OC)c(OC)c1 (stereo not given)	·	·	-18	9	·	·
Nc1sc2c(c1C(=O)c1ccc(Br)cc1)CCC2	·	·	78*	9	·	·
O=C1CC(c2cccc(Cl)c2)c2cc3c(cc2N1)CCC3 (stereo not given)	·	0	39	10	0	32*
CN1CC(O)C[n+]2c1sc1ccccc12 (stereo not given)	·	·	6	7	·	·

Screening data as filed in PubChem.
